Measurements: ChEMBL document CHEMBL1125082, “Synthesis and antimalarial activity of (+)-deoxoartemisinin” (J Med Chem, 1990)
≈ marks a conversion by molar mass, not a printed value.

What was measured:
[1] = system: Plasmodium falciparum; assay: In vitro antimalarial activity against mefloquine-resistant Plasmodium falciparum D6 (Sierra Leone); assay type: functional, organism-based
In short: (§1)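 Semiautomated microdilution over a 64-fold dilution range, with DMSO stock diluted in medium with 10% plasma. Parasites at 0.5% parasitemia and 1.5% hematocrit, 37°C under 5% O2/5% CO2/90% N2 for 24 h. Tritiated hypoxanthine added for a further 18–20 h and incorporation read by scintillation. IC50 from nonlinear regression of concentration–response curves.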

[2] = system: Plasmodium falciparum; assay: In vitro antimalarial activity against chloroquine-resistant Plasmodium falciparum W2 (Indochina); assay type: functional, organism-based; in short: as §1
[3] = system: Plasmodium berghei; assay: Antimalarial activity against Plasmodium berghei infected mice (Mus musculus) at 320 mg/kg dose; active in 2 of 5; assay type: functional
In short: (§2)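 Mice infected intraperitoneally on day 0 with 5.98×10^5 P. berghei-parasitized cells. A single subcutaneous dose in peanut oil was given on day 3, at 640, 320, 160, 80, 40 or 20 mg/kg. Blood films were taken on day 6, then every 7 days to day 60. Mice surviving 60 days counted as cured. Activity meant survival over twice that of infected untreated controls.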

[4] = system: Plasmodium berghei; assay: Antimalarial activity against Plasmodium berghei infected mice (Mus musculus) at 640 mg/kg dose; n=5; assay type: functional; in short: as §2
[5] = system: Plasmodium berghei; assay: Antimalarial activity against Plasmodium berghei infected mice (Mus musculus) at 80 mg/kg dose;n=5; assay type: functional; in short: as §2
[6] = system: Plasmodium berghei; assay: Antimalarial activity against Plasmodium berghei infected mice (Mus musculus) at 40 mg/kg dose; n=5; assay type: functional; in short: as §2
[7] = system: Plasmodium berghei; assay: Antimalarial activity against Plasmodium berghei infected mice (Mus musculus) at 160 mg/kg dose; active in 2 of 5; assay type: functional; in short: as §2
[8] = system: Plasmodium berghei; assay: Antimalarial activity against Plasmodium berghei infected mice (Mus musculus) at 20 mg/kg dose; n=5; assay type: functional; in short: as §2
[9] = system: Plasmodium berghei; assay: Antimalarial activity against Plasmodium berghei infected mice (Mus musculus) at 160 mg/kg dose; n=5; assay type: functional; in short: as §2
[10] = system: Plasmodium berghei; assay: Antimalarial activity against Plasmodium berghei infected mice (Mus musculus) at 320 mg/kg dose; n=5; assay type: functional; in short: as §2

Compound	IC50 [1] [ng/mL]	IC50 [2] [ng/mL]	No. of mice cured [3]	No. of mice cured [4]	No. of mice cured [5]	No. of mice cured [6]	No. of mice cured [7]	No. of mice cured [8]	No. of mice cured [9]	No. of mice cured [10]
C[C@@H]1CC[C@H]2[C@@H](C)CO[C@@H]3OC4(C)CC[C@@H]1[C@]32O4 (single isomer, unassigned)	250 (≈ 991 nM)	250 (≈ 991 nM)	–	–	–	–	–	–	–	–
C[C@@H]1CC[C@H]2[C@@H](C)CO[C@@H]3OC4(C)CC[C@@H]1[C@]32OO4 (single isomer, unassigned) [DEOXOARTEMISININ]	0.58 (≈ 2.16 nM)	0.15 (≈ 0.559 nM)	2	5	0	0	0	0	–	–
CCO[C@H]1O[C@@H]2O[C@@]3(C)CC[C@H]4[C@H](C)CC[C@@H]([C@H]1C)[C@@]24OO3 [ARTEMOTIL]	0.87 (≈ 2.78 nM)	0.16 (≈ 0.512 nM)	–	–	–	–	–	–	–	–
C[C@@H]1CC[C@H]2[C@@H](C)C(=O)O[C@@H]3O[C@@]4(C)CC[C@@H]1[C@]32OO4 [ARTEMISININ]	2.33 (≈ 8.25 nM)	1.21 (≈ 4.29 nM)	–	5	0	0	–	0	0	0
C[C@@H]1CC[C@H]2[C@@H](C)C(O)O[C@@H]3OC4(C)CC[C@@H]1[C@]32OO4 (single isomer, unassigned)	0.11 (≈ 0.387 nM)	0.04 (≈ 0.141 nM)	–	–	–	–	–	–	–	–
